Structures are written as SMILES.

Assay [1] is described as follows: Molar concentration required to give a sensitizer enhancement ratio of 1.6 in hypoxic […] (V79) cells. It is filed as functional, Cricetulus griseus. The essentials: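 Hypoxic Chinese hamster V79-379A cells irradiated in vitro with compound present; C1.6 = molar concentration of compound giving a sensitizer enhancement ratio of 1.6.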
A short description of assay [2]: Differential toxicity expressed as the ratio of C50 (air) to C50 (nitrogen). It is filed as functional. The essentials:
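Differential toxicity = C50(air)/C50(N2), with each C50 from the MTT assay on V79-379A cells under air or nitrogen; mean of at least three experiments.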

Assay [3] has as its system V79-379A (Chinese hamster lung fibroblasts). The assay can be described thus: Cytotoxicity in nitrogen (MMT assay).
Assay [4] shares this test system. Briefly: Cytotoxicity in air (MMT assay).
A short description of assay [5]: Compound was tested for persistent physical or behavioral effects in C3H/He mice. It is filed as functional, Mus musculus. Put shortly: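 Toxicity screen in C3H/He mice: single injection as PBS (pH 7.3) solution or suspension, 0.5 or 1.0 mL per 25 g body weight, doses raised until solubility or toxicity limited; animals watched for acute, severe or persistent physical or behavioural changes (e.g. piloerection, respiration rate, locomotor activity for about 1 h).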

As for `Br.C[C@H](Br)[C@H](C)NCC(O)CNC(=O)c1ccc([N+](=O)[O-])o1` (some centres not stated), the C1.6 in assay [1] is 0.03 mM. For the same molecule, in assay [2], the d tox is 5.6. In addition, the figures for the C50 in assay [3] and in assay [4] were 0.025 mM and 0.14 mM, respectively.

`COCC(O)Cn1ccnc1[N+](=O)[O-]` (configuration not stated) [MISONIDAZOLE]: the C1.6 in assay [1] is recorded as 0.3 mM. Besides, the d tox in assay [2] turned out to be 11.3. For the same molecule, the values for the C50 in assay [3] and in assay [4] were 4 mM and 45 mM, respectively.

In the case of `C=CCOC(=O)c1ccc([N+](=O)[O-])o1`, the C1.6 in assay [1] worked out at 0.05 mM. The d tox in assay [2] is 4. Besides, the C50 is 0.025 mM in assay [3] and 0.1 mM in assay [4].

Regarding `C=CCNC(=O)c1cc([N+](=O)[O-])c(C)o1`, in assay [2], the d tox was 0.5. Besides, the C50 in assay [3] is on record as 0.03 mM; in assay [4], 0.015 mM.

With `CC1(C)CN1CC(O)CNC(=O)/C=C/c1ccc([N+](=O)[O-])o1` (configuration not stated), the C1.6 in assay [1] stood at 0.008 mM. Moreover, the d tox in assay [2] came to 4.5. The C50 in assay [3] turned out to be 0.01 mM; in assay [4], 0.045 mM.

Turning to `Br.NC(=O)N/N=C/c1ccc([N+](=O)[O-])o1`, the C1.6 in assay [1] is recorded as 0.05 mM. In addition, the d tox in assay [2] is 8.5. Besides, the figures for the C50 in assay [3] and in assay [4] were 0.2 mM and 1.7 mM, respectively.

Consider `Cc1oc([N+](=O)[O-])cc1C(=O)NCC1CO1` (configuration not stated), for which, in assay [1], the C1.6 is 0.04 mM. Moreover, the d tox in assay [2] amounted to 1. Moreover, the C50 in assay [3] and in assay [4] was 0.1 mM throughout.

`Br.O=[N+]([O-])c1nccn1CC(O)CNCCBr` (configuration not stated): in assay [1], the C1.6 is reported as 0.1 mM. Moreover, the d tox in assay [2] turned out to be 25.6. The figures for the C50 in assay [3] and in assay [4] were 0.09 mM and 2.3 mM, respectively.

Consider `CC1(C)CN1C(=O)c1ccc([N+](=O)[O-])o1`, for which, in assay [1], the C1.6 was found to be 0.1 mM. For the same molecule, the d tox in assay [2] was determined as 1. Moreover, the C50 in assay [3] and in assay [4] was 0.18 mM each time.

For the molecule `C=CCNC(=O)c1cc([N+](=O)[O-])oc1C`, the C1.6 in assay [1] was 0.075 mM. Further, the d tox in assay [2] worked out at 0.4. Besides, the results for the C50 in assay [3] and in assay [4] were 0.8 mM and 0.35 mM, respectively.

As for `O=[N+]([O-])c1nccn1CC(O)CN1CC1` (configuration not stated), the C1.6 in assay [1] is reported as 0.1 mM. The d tox in assay [2] was found to be 66.6. Further, the C50 in assay [3] is 0.0045 mM; in assay [4], 0.3 mM.

Take `C=CCNC(=O)/C=C/c1ccc([N+](=O)[O-])o1`: in assay [1], the C1.6 amounted to 0.03 mM. Besides, the d tox in assay [2] amounted to 2.4. Besides, the results for the C50 in assay [3] and in assay [4] were 0.025 mM and 0.06 mM, respectively.

Regarding `O=C(/C=C/c1ccc([N+](=O)[O-])o1)NCC1CO1` (configuration not stated), the C1.6 in assay [1] is 0.008 mM. The Max dose in assay [5] came out at 25 mM/kg. Moreover, the d tox in assay [2] turned out to be 3. Moreover, the C50 is 0.01 mM in assay [3] and 0.03 mM in assay [4].

As for `CC(C)(CO)NC(=O)c1ccc([N+](=O)[O-])o1`, the C1.6 in assay [1] is 0.05 mM. The same molecule came in with a Max dose in assay [5] of 100 mM/kg. Further, the d tox in assay [2] was determined as 2.1. The C50 is on record as 0.12 mM in assay [3] and 0.25 mM in assay [4].

Turning to `C[C@@H]1[C@H](C)N1CC(O)CNC(=O)/C=C/c1ccc([N+](=O)[O-])o1` (some centres not stated), the C1.6 in assay [1] was found to be 0.035 mM. The d tox in assay [2] is 1.8. In addition, the C50 is 0.04 mM in assay [3] and 0.07 mM in assay [4].

`C=CCNC(=O)c1ccc([N+](=O)[O-])o1`: in assay [1], the C1.6 is 0.05 mM. For the same molecule, in assay [2], the d tox is 1.8. Further, the C50 is on record as 0.045 mM in assay [3] and 0.08 mM in assay [4].

In the case of `C[C@@H]1[C@H](C)N1CC(O)CNC(=O)c1ccc([N+](=O)[O-])o1` (some centres not stated), in assay [1], the C1.6 came to 0.05 mM. Besides, the d tox in assay [2] came to 3. Further, the C50 is reported as 0.02 mM in assay [3] and 0.06 mM in assay [4].

As for `CC1(C)CN1CC(O)CNC(=O)c1ccc([N+](=O)[O-])o1` (configuration not stated), the C1.6 in assay [1] was determined as 0.04 mM. For the same molecule, the d tox in assay [2] amounted to 2. Moreover, the C50 in assay [3] stood at 0.075 mM; in assay [4] it was 0.15 mM.

In the case of `C[C@@H]1[C@H](C)N1CC(O)CNC(=O)C1OC1c1ccc([N+](=O)[O-])o1` (some centres not stated), the C1.6 in assay [1] amounted to 0.025 mM. In assay [2], the d tox is 1. In addition, the C50 in assay [3] and in assay [4] was 0.012 mM throughout.

For `O=C(NCC1CO1)c1ccc([N+](=O)[O-])o1` (configuration not stated), the C1.6 in assay [1] is on record as 0.02 mM. The Max dose in assay [5] was 50 mM/kg. Also, the d tox in assay [2] came to 1. Moreover, the C50 in assay [3] and in assay [4] was 0.05 mM in each case.

The record behind these values is ChEMBL document CHEMBL1125078, “Synthesis and evaluation of novel electrophilic nitrofuran carboxamides and carboxylates as radiosensitizers and bioreductively activated cytotoxins” (1990).
